Measurements collected from several papers.
Lines come from different studies, so protocols differ. pEC50, pIC50, pKi: −log10 of the molar value.
ACE: Angiotensin-converting enzyme (ACE, Homo sapiens, UniProt P12821)
CA12: Carbonic anhydrase 12 (CA12, Homo sapiens, UniProt O43570)
GHSR: Growth hormone secretagogue receptor type 1 (GHSR, Homo sapiens, UniProt Q92847)
DRD3: D(3) dopamine receptor (DRD3, Homo sapiens, UniProt P35462)
SLC6A3: Sodium-dependent dopamine transporter (SLC6A3, Homo sapiens, UniProt Q01959)

Compound | target | effect on | action | technique | pH | measurement | value
CC(C)C[C@H](NC(=O)[C@@H](NC(=O)[C@@H](NC(=O)[C@@H]1CCCN1C(=O)[C@@H](N)CCC(=O)O)C(C)C)[C@@H](C)O)C(=O)O | ACE | enzyme activity | inhibitor |  |  | pIC50 | ~3.36
O=C(Nc1cccc(C(F)(F)F)c1)Nc1ccc2c(c1)C=CCP(=O)(O)O2 | CA12 | enzyme activity | inhibitor | stopped-flow |  | pKi | < 5.00
NC(=O)CC[C@H](N)C(=O)NCC(=O)NCC(=O)N[C@@H](CC(=O)O)C(=O)N[C@@H](Cc1ccccc1)C(=O)O | ACE | enzyme activity | inhibitor |  |  | pIC50 | ~2.96
CC(C)C[C@H](NC(=O)[C@@H](N)C(C)C)C(=O)N[C@@H](CO)C(=O)N1CCC[C@H]1C(=O)N[C@@H](CCC(N)=O)C(=O)O | ACE | enzyme activity | inhibitor | absorbance |  | pIC50 | 3.98
CC[C@H](C)[C@H](NC(=O)[C@H](C)NC(=O)[C@H](C)NC(=O)[C@H](CCC(=O)O)NC(=O)[C@H](CCCNC(=N)N)NC(=O)[C@H](C)NC(=O)[C@H](CC(C)C)NC(=O)[C@H](CC(C)C)NC(=O)[C@H](CCCNC(=N)N)NC(=O)[C@H](CCCNC(=N)N)NC(=O)[C@H](C)NC(=O)[C@H](Cc1c[nH]cn1)NC(=O)[C@H](CCC(=O)O)NC(=O)[C@@H]1CCCN1C(=O)[C@H](CO)NC(=O)[C@H](CC(C)C)NC(=O)[C@H](Cc1ccccc1)NC(=O)[C@H](Cc1c[nH]c2ccccc12)NC(=O)[C@H](CO)NC(=O)CN)C(=O)N1CCC[C@H]1C(=O)N1CCC[C@H]1C(=O)N1CCC[C@H]1C(=O)N1CCC[C@H]1C(=O)N[C@H](C(=O)N[C@H](C(=O)N1CCC[C@H]1C(=O)N[C@@H](CC(C)C)C(=O)O)C(C)C)C(C)C | GHSR | calcium signal | agonist | fluorescence |  | pEC50 | 6.82
Cc1[nH]c(C)c(S(=O)(=O)Nc2ccc(S(=O)(=O)F)c(Cl)c2)c1C(=O)N1CCC(F)(F)C1 | DRD3 | β-arrestin recruitment | antagonist |  |  | pIC50 | 6.03
Cc1ccc(C(=O)Nc2ccc3c(c2)C=CCP(=O)(O)O3)cc1 | CA12 | enzyme activity | inhibitor | stopped-flow |  | pKi | 8.11
CC[C@H](C)[C@H](NC(=O)[C@H](Cc1ccccc1)NC(=O)[C@H](CC(=O)O)NC(=O)[C@H](CCCNC(=N)N)NC(=O)[C@@H](NC(=O)[C@H](C)NC(=O)[C@H](CCCCN)NC(=O)[C@H](CCCNC(=N)N)NC(=O)[C@H](CCC(=O)O)NC(=O)[C@H](CC(C)C)NC(=O)[C@H](CC(C)C)NC(=O)[C@H](CCC(=O)O)NC(=O)[C@H](CC(=O)O)NC(=O)[C@H](Cc1c[nH]c2ccccc12)NC(=O)[C@H](CC(C)C)NC(=O)[C@H](CO)NC(=O)[C@@H](NC(=O)[C@H](Cc1ccccc1)NC(=O)[C@H](CCC(=O)O)NC(=O)[C@H](CC(C)C)NC(=O)[C@H](CCC(=O)O)NC(=O)CNC(=O)[C@@H]1CCCN1)[C@@H](C)O)C(C)C)C(=O)N[C@@H](C)C(=O)N[C@@H](Cc1c[nH]cn1)C(=O)N[C@@H](CC(C)C)C(=O)N[C@@H](CCCCN)C(=O)N[C@@H](CCC(N)=O)C(=O)O | Glucagon-like peptide 1 receptor (GLP1R, Homo sapiens, UniProt P43220) | calcium signal | antagonist | fluorescence |  | pIC50 | 5.79
O=C(Nc1ccc(C(F)(F)F)cc1)Nc1ccc2c(c1)C=CCP(=O)(O)O2 | CA12 | enzyme activity | inhibitor | stopped-flow |  | pKi | < 5.00
Cc1[nH]c(C)c(S(=O)(=O)Nc2ccc(S(F)(F)(F)(F)F)cc2)c1C(=O)N(C)C | DRD3 | β-arrestin recruitment | antagonist |  |  | pIC50 | 5.77
CCC(CNc1nc(-c2cn3ccnc3cc2C)nc2ccccc12)c1ccccc1 (stereo not drawn) | SLC6A3 | ligand displacement |  | radioligand |  | pIC50 | 5.34
O=C(Nc1cccc(F)c1)Nc1ccc2c(c1)C=CCP(=O)(O)O2 | CA12 | enzyme activity | inhibitor | stopped-flow |  | pKi | < 5.00
CC[C@H](C)[C@H](NC(=O)[C@H](C)NC(=O)[C@H](C)NC(=O)[C@H](CCC(=O)O)NC(=O)[C@H](CCCNC(=N)N)NC(=O)[C@H](C)NC(=O)[C@H](CC(C)C)NC(=O)[C@H](CC(C)C)NC(=O)[C@H](CCCNC(=N)N)NC(=O)[C@H](CCCNC(=N)N)NC(=O)[C@H](CCC(=O)O)NC(=O)[C@H](Cc1c[nH]cn1)NC(=O)[C@H](CCC(=O)O)NC(=O)[C@@H]1CCCN1C(=O)[C@H](CO)NC(=O)[C@H](CC(C)C)NC(=O)[C@H](Cc1ccccc1)NC(=O)[C@H](Cc1c[nH]c2ccccc12)NC(=O)[C@H](CO)NC(=O)CN)C(=O)N1CCC[C@H]1C(=O)N1CCC[C@H]1C(=O)N1CCC[C@H]1C(=O)N1CCC[C@H]1C(=O)N[C@H](C(=O)N1CCC[C@H]1C(=O)N1CCC[C@H]1C(=O)N[C@@H](CC(C)C)C(=O)O)C(C)C | GHSR | calcium signal | agonist | fluorescence |  | pEC50 | 6.57
Cc1[nH]c(C)c(S(=O)(=O)Nc2ccc(S(F)(F)(F)(F)F)c(Cl)c2)c1C(=O)N1CCC(F)(F)C1 | DRD3 | β-arrestin recruitment | antagonist |  |  | pIC50 | 5.96
O=C(Nc1ccc2c(c1)C=CCP(=O)(O)O2)c1ccc(Br)cc1 | CA12 | enzyme activity | inhibitor | stopped-flow |  | pKi | 7.07
CCCCC1CNC2CCc3ccc(OC)cc3C12 (racemic) | DRD3 | ligand displacement |  | radioligand |  | pKi | 5.30
N#C[Se]Cc1cc(=O)oc2cc(O)ccc12 | CA12 | enzyme activity | inhibitor | stopped-flow |  | pKi | 7.03
CC[C@H](C)[C@H](NC(=O)[C@H](C)NC(=O)[C@H](C)NC(=O)[C@H](CCC(=O)O)NC(=O)[C@H](CCCNC(=N)N)NC(=O)[C@H](C)NC(=O)[C@H](CC(C)C)NC(=O)[C@H](CC(C)C)NC(=O)[C@H](CCCNC(=N)N)NC(=O)[C@H](CCCNC(=N)N)NC(=O)[C@H](C)NC(=O)[C@H](Cc1c[nH]cn1)NC(=O)[C@H](CCC(=O)O)NC(=O)[C@@H]1CCCN1C(=O)[C@H](CO)NC(=O)[C@H](CC(C)C)NC(=O)[C@H](Cc1ccccc1)NC(=O)[C@H](Cc1c[nH]c2ccccc12)NC(=O)[C@H](CO)NC(=O)CN)C(=O)N1CCC[C@H]1C(=O)N1CCC[C@H]1C(=O)N1CCC[C@H]1C(=O)N1CCC[C@H]1C(=O)N[C@H](C(=O)N1CCC[C@H]1C(=O)N1CCC[C@H]1C(=O)N1CCC[C@H]1C(=O)O)C(C)C | GHSR | calcium signal | agonist | fluorescence |  | pEC50 | 6.72
O=C(Nc1ccc2c(c1)C=CCP(=O)(O)O2)c1cccs1 | CA12 | enzyme activity | inhibitor | stopped-flow |  | pKi | 7.13
CC(C)C[C@H](NC(=O)CNC(=O)[C@H](CCCNC(=N)N)NC(=O)[C@H](Cc1c[nH]c2ccccc12)NC(=O)[C@H](Cc1ccccc1)NC(=O)[C@@H]1CCCN1C(=O)CN)C(=O)N[C@@H](CO)C(=O)N[C@@H](CCCNC(=N)N)C(=O)N[C@@H](CCCNC(=N)N)C(=O)N1CCC[C@H]1C(=O)N[C@@H](CC(C)C)C(=O)N[C@@H](CCCNC(=N)N)C(=O)O | GHSR | calcium signal | antagonist | fluorescence |  | pIC50 | 5.47
COC(=O)[C@H]1[C@@H](c2ccc(Cl)c(Cl)c2)C[C@@H]2CC[C@H]1N2CCCOCc1ccc2cc3ccccc3cc2c1 | SLC6A3 | ligand displacement |  | radioligand | pH 7.4 | pKi | 7.29
